Measurements reported in ChEMBL document CHEMBL3425475, “Identification of indole inhibitors of human hematopoietic prostaglandin D2 synthase (hH-PGDS)” (Bioorg Med Chem Lett, 2015).
In brackets after ≈: the same amount, converted by molar mass.

Columns and labels:
[1] = target: T1, Hematopoietic prostaglandin D synthase (Homo sapiens, UniProt O60760); assay: Inhibition human HPGDS expressed in Escherichia coli assessed as reduction in GST enzymatic activity using MCBL and glutathione incubated for 30 mins by fluorescence based assay
Summary of the method: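 Compound was preincubated 30 min with enzyme at 1.5 µg/ml in 50 mM Tris, 2 mM MgCl2, 0.1% CHAPS. MCBL (0.4 mM, added solution) and glutathione were then added, and fluorescence (ex 360/em 460) was read at once and again after 30 min. Readings were normalised to DMSO wells (0%) and a control inhibitor (100%). Values are means of at least two independent experiments.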

[2] = target: T1, Hematopoietic prostaglandin D synthase; assay: Inhibition fluorescein-conjugated ligand binding to human HPGDS expressed in Escherichia coli by fluorescence polarization assay
Summary of the method: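 Recombinant E. coli-expressed hH-PGDS. Displacement of a fluorescein-conjugated potent hH-PGDS inhibitor by compound was followed in dose-response by fluorescence polarization, excitation 470 nm and emission 530 nm. The assay was adapted from a commercial kit.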

[3] = Solubility of the compound; type: physicochemical
[4] = target: T1, Hematopoietic prostaglandin D synthase; assay: Binding affinity to human HPGDS expressed in Escherichia coli using 1-phenylpyrazole-4-carboxylic acid/6-(3-fluorophenyl)pyridine-3-carboxamide as reporter probe by ligand-observed 1D NMR T1rho binding assay
Summary of the method: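 Ligand-observed NMR displacement of reporter molecules from recombinant E. coli-expressed wild-type hH-PGDS. Active-site binding of the reporters was confirmed by competition with a known inhibitor. Kd was calculated from the extent of reporter displacement at two compound concentrations, using the experimentally determined reporter and compound concentrations in an exact mathematical expression. Values are means of at least two independent experiments.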

[5] = target: T1, Hematopoietic prostaglandin D synthase; assay: Inhibition HPGDS in human MEG01 cells assessed as reduction in PGD2 production incubated for 30 mins followed by stimulation with 5 uM ionomycin for 30 mins by enzyme immunoassay method; type: cell-based, MEG-01
Summary of the method: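 MEG-01 cells were differentiated with 0.1 µM PMA for 16 h, then plated. Inhibitor was added in concentration response, 10 µM–0.15 nM, for 30 min at 37 °C, followed by 5 µM ionomycin for 30 min at 37 °C. Secreted PGD2 in the medium was quantified by PGD2-MOX EIA.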

[6] = target: T1, Hematopoietic prostaglandin D synthase; assay: Binding affinity to human HPGDS expressed in Escherichia coli by isothermal titration calorimetry
Summary of the method: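 Recombinant wild-type hH-PGDS, expressed in E. coli and purified by cation exchange and gel filtration. Ligand, typically 500 µM at experimentally determined concentration, titrated in 2 µL aliquots into 30–40 µM protein. Reverse titrations (protein into ligand) used where ligand solubility was low. Values are means of at least two independent experiments.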

T1 sequence (O60760 whole entry): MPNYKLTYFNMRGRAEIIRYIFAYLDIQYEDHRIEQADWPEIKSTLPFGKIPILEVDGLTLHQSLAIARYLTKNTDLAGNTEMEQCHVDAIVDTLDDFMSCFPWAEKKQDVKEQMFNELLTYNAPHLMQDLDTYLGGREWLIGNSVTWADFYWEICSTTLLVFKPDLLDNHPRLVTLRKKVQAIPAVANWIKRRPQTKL

IC50 [1] [µM] | IC50 [2] [µM] | solubility [3] [µM] | Kd [4] [µM] | EC50 [5] [µM] | Kd [6] [µM] | Compound
0.06 | 0.21 | 4.2 (≈ 1.65 µg/mL) | 0.044 | 0.13 | 0.012 | COc1cccc(-c2ccc(C(=O)NC3CCN(CC(F)(F)F)CC3)cn2)c1
0.3 | 0.46 | 95 (≈ 29.3 µg/mL) | 0.34 | 0.35 | 0.21 | CN(C)CCC(=O)Nc1cncc(-c2cccc3[nH]ccc23)c1
0.2 | – | 2.6 (≈ 0.992 µg/mL) | 0.0095 | 0.035 | 0.02 | O=C(NC1CCN(CC(F)(F)F)CC1)c1ccc(-c2cccc(F)c2)nc1
– | – | – | 10 | – | – | O=C(NC1CCN(CC(F)(F)F)CC1)c1ccc(-c2ccc(=O)[nH]c2)nc1
0.13 | – | – | 1 | – | – | O=C(CCN1CCCCC1)Nc1cncc(-c2cccc3[nH]ccc23)c1
0.17 | 2.9 | 77 (≈ 23.1 µg/mL) | 0.65 | – | – | COCCCNC(=O)c1nc(-c2cccc3[nH]ccc23)no1
0.18 | 0.82 | 84 (≈ 27.1 µg/mL) | 0.57 | – | – | CN(C)CCCC(=O)Nc1cncc(-c2cccc3[nH]ccc23)c1
0.59 | – | – | 1 | – | – | O=C1CN(c2ccc(C(=O)NC3CCN(CC(F)(F)F)CC3)cn2)CCN1
0.071 | – | – | 0.4 | – | – | O=C(NC1CCN(CC(F)(F)F)CC1)c1ccc(-c2cccc(=O)[nH]2)nc1
0.043 | – | – | 0.2 | – | – | O=C(Cn1cnnn1)Nc1cncc(-c2cccc3[nH]ccc23)c1
0.23 | – | – | 0.2 | – | – | O=C(NC1CCN(CC(F)(F)F)CC1)c1ccc(N2CCCC2)nc1
0.032 | – | – | 0.06 | – | – | CCC(=O)Nc1cncc(-c2cccc3[nH]ccc23)c1
0.07 | – | – | 0.2 | – | – | O=C(NC1CCN(CC(F)(F)F)CC1)c1ccc(-c2cc[nH]c(=O)c2)nc1
– | – | – | 14 | – | – | CN(C)c1ccc(C(=O)NC2CCN(CC(F)(F)F)CC2)cn1
– | – | – | 13 | – | – | O=C(NC1CCN(CC(F)(F)F)CC1)c1ccc(N2CCNCC2)nc1
0.07 | – | – | 0.023 | 0.074 | 0.035 | CC(C)(O)c1nc(-c2ccc(CNC(=O)c3cnc(-c4ccccn4)nc3)cc2)no1
0.035 | – | – | 0.3 | – | – | O=C1CC[C@@H](C(=O)Nc2cncc(-c3cccc4[nH]ccc34)c2)N1
0.32 | – | – | 0.4 | – | – | O=C(NC1CCN(CC(F)(F)F)CC1)c1ccc(N2CCOCC2)nc1
0.023 | – | 1.4 (≈ 0.318 µg/mL) | 0.051 | 0.11 | 0.3 | c1ccc(-c2ncc(-c3cc[nH]n3)s2)cc1
1.2 | – | – | < 20 | – | – | Cn1cncc1CC(=O)Nc1cncc(-c2cccc3[nH]ccc23)c1
0.048 | – | – | < 0.1 | – | – | O=C(NC1CCN(CC(F)(F)F)CC1)c1ccc(N2CCCCC2)nc1
0.026 | – | – | 0.05 | – | – | O=C(CCc1cccnc1)Nc1cncc(-c2cccc3[nH]ccc23)c1
– | – | – | – | – | 0.8 | NC(=O)c1ccc(-c2cccc(F)c2)nc1
0.031 | – | – | 0.06 | – | – | O=C(NC1CCN(CC(F)(F)F)CC1)c1ccc(Oc2ccccc2)nc1
– | – | – | 2 | – | – | COc1cc(-c2ccc(C(=O)NC3CCN(CC(F)(F)F)CC3)cn2)ccn1

Compound | IC50 [1] [µM] | IC50 [2] [µM] | solubility [3] [µM] | Kd [4] [µM] | EC50 [5] [µM] | Kd [6] [µM]
O=C(O)c1cnn(-c2ccccc2)c1 | – | – | – | – | – | 140
